We go through 23 compounds from ChEMBL document CHEMBL3414544, “PAINS in the assay: chemical mechanisms of assay interference and promiscuous enzymatic inhibition observed during a sulfhydryl-scavenging HTS” (J Med Chem, 2015).

For series [1], the target named is T1, Histone acetyltransferase RTT109 (Saccharomyces cerevisiae (strain ATCC 204508 / S288c) (Baker's yeast), UniProt Q07794).
T1 sequence (Q07794 whole entry): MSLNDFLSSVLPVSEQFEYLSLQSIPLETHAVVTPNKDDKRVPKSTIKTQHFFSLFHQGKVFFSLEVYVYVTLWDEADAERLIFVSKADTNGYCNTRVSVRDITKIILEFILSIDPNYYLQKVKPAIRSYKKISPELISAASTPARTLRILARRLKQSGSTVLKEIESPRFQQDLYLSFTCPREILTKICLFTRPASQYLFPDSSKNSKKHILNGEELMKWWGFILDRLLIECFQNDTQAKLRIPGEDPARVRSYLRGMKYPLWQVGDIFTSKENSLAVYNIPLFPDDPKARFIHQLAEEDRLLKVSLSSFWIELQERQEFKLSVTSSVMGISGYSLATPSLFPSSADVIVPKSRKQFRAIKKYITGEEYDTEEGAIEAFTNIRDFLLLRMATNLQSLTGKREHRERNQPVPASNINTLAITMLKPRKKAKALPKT
The series is described as follows: Inhibition of Vps75-stimulated recombinant Saccharomyces cerevisiae histone acetyltransferase Rtt109 using Asf1-dH3-H4 as substrate assessed as coenzyme A production after 45 mins by CPM based HTS assay. The procedure, abridged:
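Recombinant Rtt109–Vps75 at 50 nM, with Asf1–dH3–H4 as substrate and acetyl-CoA as acetyl donor. Buffer contained freshly prepared 0.01% Triton X-100. The CoA product was detected by fluorescence of its CPM adduct. Plates had Z′ ≥0.5. IC50 came from a four-parameter variable-slope fit.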

The target in series [2] is T2, Histone acetyltransferase RTT109 (Saccharomyces cerevisiae (strain ATCC 204508 / S288c) (Baker's yeast)) (UniProt Q07794).
T2 sequence (whole entry): T1 sequence (Q07794 whole entry)
As to the kind of experiment: Inhibition of Vps75-stimulated recombinant Saccharomyces cerevisiae histone acetyltransferase Rtt109 assessed as H3K56 acetylated product at […] after 45 mins by Slot bolt inhibiton assay.

The target of series [3] is T2, Histone acetyltransferase RTT109 (Saccharomyces cerevisiae (strain ATCC 204508 / S288c) (Baker's yeast)). As to the kind of experiment: Inhibition of Vps75-stimulated recombinant Saccharomyces cerevisiae histone acetyltransferase Rtt109 assessed as H3K27 acetylated product at […] after 45 mins by Slot bolt inhibiton assay.
Series [4] can be described thus: Fluorescence quenching assessed as fluorescence signal reduction at 10 uM after 10 mins. Format: physicochemical. The procedure, abridged: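 CPM (20 μM final) and CoA (5 μM final) reacted to completion in assay buffer (stable plateau, usually ~5 min); adduct solution added to wells preplated with compound; shaken 5 min, equilibrated 5 min at room temperature; fluorescence intensity read as percent signal reduction versus DMSO controls. Flagged as quencher at >20% signal reduction at 10 μM final compound.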

Series [5] is described as follows: Fluorescence quenching in HTS buffer assessed as fluorescence signal reduction at 10 uM after 10 mins. Format: physicochemical.
Series [6] can be described thus: Fluorescence quenching in HTS buffer with […] CoA assessed as fluorescence signal reduction at 10 uM after 10 mins. The format is physicochemical.
Series [7] in a line: Fluorescence quenching in HTS buffer with 20 uM 7-diethylamino-3-(4'-maleimidyl-phenyl)-4-methylcoumarin assessed as fluorescence signal reduction at 10 uM after 10 mins. Format: physicochemical.

Calls of active or inactive are those of the source.

Usually IC50 stands for the midpoint of a concentration-inhibition curve.

For `CN(C)c1nc(-c2ccccc2)[n+](C)s1.[O-][Cl+3]([O-])([O-])[O-]`, in series [1] (read-out: IC50), the IC50 is 5.3 µM. The outcome in series [2] and in series [3] was Active. The Activity entry in series [4], in series [5], in series [6] and in series [7] was “Not Active” each time.
`O=[N+]([O-])c1ccc(Sc2nnc(-c3ccccc3)o2)c2nonc12`: the IC50 in series [1] (read-out: IC50) worked out at 1.1 µM. For the same compound, the result in series [2] and in series [3] was Active. For the same compound, the Activity result in series [4], in series [5], in series [6] and in series [7] was “Not Active” each time.
`O=[N+]([O-])c1ccccc1-c1nnc(SC2=CS(=O)(=O)c3ccccc32)o1`: in series [1] (read-out: IC50), the concentration for half-maximal inhibition (IC50) amounted to 5.7 µM. For the same compound, the outcome in series [2] and in series [3] was Active. The Activity result in series [4], in series [5], in series [6] and in series [7] was “Not Active” throughout.
With `O=S(=O)(Nc1cc(Sc2nc3ccccc3s2)c(O)c2ccccc12)c1ccccc1`, in series [1] (read-out: IC50), the IC50 worked out at 9.9 µM. Besides, the result in series [2] and in series [3] was Active. For the same compound, the Activity entry in series [4], in series [5], in series [6] and in series [7] was “Not Active” in each case.
For `[Br-].c1ccc(CNc2nc(-c3ccccc3)[n+](-c3ccccc3)s2)cc1`, in series [1] (read-out: IC50), the IC50 was 2.4 µM. For the same compound, the result in series [2] and in series [3] was Active. For the same compound, the Activity result in series [4], in series [5], in series [6] and in series [7] was “Not Active” throughout.
In the case of `Cc1ccc(N2C(=O)C=CC2=O)cc1`, in series [1] (read-out: IC50), the IC50 was 6 µM. In addition, the result in series [2] and in series [3] was Active. The Activity result in series [4], in series [5], in series [6] and in series [7] was “Not Active” throughout.
As for `[O-][Cl+3]([O-])([O-])[O-].c1ccc(-c2nc(N(c3ccccc3)c3ccccc3)s[n+]2-c2ccccc2)cc1`, the IC50 in series [1] (read-out: IC50) came out at 3.5 µM. For the same compound, the result in series [2] and in series [3] was Active. Moreover, the Activity result in series [4], in series [5], in series [6] and in series [7] was “Not Active” in each case.
Take `CC(C)c1ccc(S(=O)(=O)Nc2cc(SCCC(=O)O)c(O)c3ccccc23)cc1`: the IC50 entry in series [1] was “Not Active”. Besides, the Activity entry in series [4] is listed as “Not Active”; in series [5] it was “Not Active”; in series [6], “Not Active”; in series [7], “Active”.
In the case of `Cc1ccc(S(=O)(=O)C[n+]2sc(N(c3ccccc3)c3ccccc3)nc2-c2ccccc2)cc1.[Br-]`, in series [1] (read-out: IC50), the IC50 was found to be 42 µM. Also, the Activity entry in series [4], in series [5], in series [6] and in series [7] was “Not Active” throughout.
For the compound `[Cl-].c1ccc(C[n+]2sc(Nc3ccccc3)nc2-c2ccccc2)cc1`, the IC50 in series [1] (read-out: IC50) worked out at 3.1 µM. In addition, the Activity entry in series [4], in series [5], in series [6] and in series [7] was “Not Active” in each case.
`CC(C)(C)c1ccc(S(=O)(=O)Nc2cc(SCC(=O)O)c(O)c3ccccc23)cc1`: the IC50 result in series [1] was “Not Active”. Besides, the Activity result in series [4] is reported as “Not Active”; in series [5], “Not Active”; in series [6], “Not Active”; in series [7], “Active”.
For `[Br-].c1ccc(C[n+]2sc(Nc3ccccc3)nc2-c2ccccc2)cc1`, the IC50 in series [1] (read-out: IC50) stood at 3.1 µM. For the same compound, the Activity entry in series [4], in series [5], in series [6] and in series [7] was “Not Active” in each case.
For `O=C(O)CSc1cc(NS(=O)(=O)c2cccc([N+](=O)[O-])c2)c2ccccc2c1O`, the IC50 result in series [1] is “Not Active”. The Activity result is recorded as “Not Active” in series [4], “Not Active” in series [5], “Not Active” in series [6] and “Active” in series [7].
In the case of `Cc1ccc(S(=O)(=O)C[n+]2sc(N(c3ccccc3)c3ccccc3)nc2-c2ccccc2)cc1.[Cl-]`, in series [1] (read-out: IC50), the IC50 stood at 26 µM. The Activity entry in series [4], in series [5], in series [6] and in series [7] was “Not Active” in each case.
On to `CC(C)c1ccc(S(=O)(=O)Nc2ccc(O)c(Br)c2)cc1`, for which the result in series [2] and in series [3] was inactive. Besides, the Activity entry in series [4], in series [5], in series [6] and in series [7] was “Not Active” in each case.
Consider `[Br-].c1ccc(Nc2nc(-c3ccccc3)[n+](-c3ccccc3)s2)cc1`, for which the outcome in series [2] and in series [3] was Active. Further, the Activity result in series [4], in series [5], in series [6] and in series [7] was “Not Active” each time.
On to `COc1ccc(Nc2nc(-c3ccc(C)cc3)[n+](Cc3ccccc3)s2)cc1.[Cl-]`, for which the outcome in series [2] and in series [3] was Active. Also, the Activity entry in series [4], in series [5], in series [6] and in series [7] was “Not Active” each time.
Consider `O=c1[nH]c(Sc2c([N+](=O)[O-])cc(Br)c3nsnc23)nc2ccccc12`, for which the outcome in series [2] and in series [3] was Active. Moreover, the Activity entry in series [4], in series [5], in series [6] and in series [7] was “Not Active” each time.
Regarding `O=C1CC(Sc2nnc(-c3ccccc3O)o2)C(=O)N1c1ccccc1` (stereo not drawn), the outcome in series [2] and in series [3] was Active. Also, the Activity result in series [4], in series [5], in series [6] and in series [7] was “Not Active” each time.
Turning to `COc1ccc(-c2nc(N)s[n+]2-c2ccccc2)cc1.[Cl-]`, the outcome in series [2] and in series [3] was Active. For the same compound, the Activity result in series [4], in series [5], in series [6] and in series [7] was “Not Active” each time.
As to `Cc1cc(C)c(S(=O)(=O)Nc2cc(Br)c(O)c3ccccc23)c(C)c1`, the result in series [2] and in series [3] was Active. Moreover, the Activity result in series [4], in series [5], in series [6] and in series [7] was “Not Active” in each case.
Regarding `Cc1ccc(S(=O)(=O)C2=CS(=O)(=O)c3ccccc32)cc1`, the result in series [2] and in series [3] was Active. Moreover, the Activity result in series [4], in series [5], in series [6] and in series [7] was “Not Active” in each case.
In the case of `Cc1ccc(-c2nc(Nc3ccccc3)s[n+]2CS(=O)(=O)c2ccccc2)cc1.[Cl-]`, the outcome in series [2] and in series [3] was Active. In addition, the Activity entry in series [4], in series [5], in series [6] and in series [7] was “Not Active” each time.
